Reference: ChEMBL document CHEMBL1145326, “Antimycobacterial agents. Novel diarylpyrrole derivatives of BM212 endowed with high activity toward Mycobacterium tuberculosis and low cytotoxicity” (2006)
Converted amounts (≈) assume the structure as drawn.

How the values were obtained:
[1] = tested on: Mycolicibacterium smegmatis; test: Antibacterial activity against Mycobacterium smegmatis; assay type: functional
Method in brief: (§1)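 MIC by serial 2-fold tube dilution. Compound DMSO stocks were filter-sterilised (0.2 µm) and diluted in water. Tubes were inoculated with 10⁵–10⁶ CFU/mL of each mycobacterium and incubated at 37 °C for 3–21 days. Each run included a drug-free control tube. Values are in µg/mL.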

Vero [2] = test: Cytotoxicity against Vero cell line; assay type: functional, Chlorocebus sabaeus
Method in brief: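 Vero cells were cultured for 24 h, then the medium was replaced with medium holding decreasing compound concentrations. After 5 days the cells were trypsinised and counted in a Neubauer chamber, in triplicate. MNTD₅₀ (µg/mL) is the concentration that decreased cell multiplication by less than 50% of control.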

Mycobacterium marinum = test: Antibacterial activity against Mycobacterium marinum; assay type: functional; method in brief: as §1
[3] = tested on: Mycobacterium tuberculosis; test: Antibacterial activity against Mycobacterium tuberculosis 103471; assay type: functional; method in brief: as §1
Mycobacterium avium = test: Antibacterial activity against Mycobacterium avium; assay type: functional; method in brief: as §1
Vero [4] = test: Protection index, cytotoxicity against Vero cell line/antibacterial activity against Mycobacterium tuberculosis 103471; assay type: functional
Method in brief: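 Protection index is the ratio of Vero-cell MNTD₅₀ (cell counts after 5-day exposure) to the MIC against M. tuberculosis CIP 103471. The MIC came from 2-fold tube dilution, inoculum 10⁵–10⁶ CFU/mL, 37 °C.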

[5] = tested on: Mycobacterium tuberculosis; test: Antibacterial activity against intramacrophagic Mycobacterium tuberculosis; assay type: functional

| Structure (SMILES) | MIC [1] | Maximal non-toxic dose 50 (Vero [2]) | MIC (Mycobacterium marinum) | MIC [3] | MIC (Mycobacterium avium) | PI (Vero [4]) | MCC [5] |
| --- | --- | --- | --- | --- | --- | --- | --- |
| Cc1ccccc1-c1cc(CN2CCSCC2)c(C)n1-c1ccc(F)cc1 | > 16 µg/mL | 8 µg/mL | > 16 µg/mL | 4 µg/mL (≈ 10.5 µM) | 8 µg/mL (≈ 21 µM) | 2 | – |
| Cc1c(CN2CCN(C)CC2)cc(-c2ccc(F)cc2)n1-c1ccc(Cl)cc1Cl | > 16 µg/mL | 2 µg/mL | 8 µg/mL (≈ 18.5 µM) | 4 µg/mL (≈ 9.25 µM) | 4 µg/mL (≈ 9.25 µM) | 0.5 | – |
| Cc1c(CN2CCN(C)CC2)cc(-c2ccc(F)cc2F)n1-c1ccc(F)cc1 | > 16 µg/mL | 8 µg/mL | > 16 µg/mL | 4 µg/mL (≈ 10 µM) | 16 µg/mL (≈ 40.1 µM) | 2 | – |
| Cc1c(CN2CCSCC2)cc(-c2ccc(F)cc2F)n1-c1ccc(F)cc1 | > 16 µg/mL | 16 µg/mL | 16 µg/mL (≈ 39.8 µM) | 0.5 µg/mL (≈ 1.24 µM) | 16 µg/mL (≈ 39.8 µM) | 32 | – |
| Cc1cccc(-n2c(-c3ccc(F)cc3)cc(CN3CCN(C)CC3)c2C)c1 | > 16 µg/mL | 16 µg/mL | > 16 µg/mL | 16 µg/mL (≈ 42.4 µM) | > 16 µg/mL | 1 | – |
| Cc1c(CN2CCN(C)CC2)cc(-c2ccc(F)cc2)n1-c1ccccc1Cl | > 16 µg/mL | 8 µg/mL | > 16 µg/mL | 4 µg/mL (≈ 10.1 µM) | > 16 µg/mL | 2 | – |
| Cc1cccc(-c2cc(CN3CCSCC3)c(C)n2-c2ccc(F)cc2)c1 | > 16 µg/mL | 4 µg/mL | > 16 µg/mL | 2 µg/mL (≈ 5.26 µM) | 8 µg/mL (≈ 21 µM) | 2 | – |
| Cc1c(CN2CCN(C)CC2)cc(-c2ccc(Cl)cc2Cl)n1-c1ccc(F)cc1 | > 16 µg/mL | 16 µg/mL | > 16 µg/mL | 8 µg/mL (≈ 18.5 µM) | 2 µg/mL (≈ 4.63 µM) | 2 | – |
| Cc1cccc(-n2c(-c3ccc(F)cc3)cc(CN3CCSCC3)c2C)c1 | > 16 µg/mL | 8 µg/mL | > 16 µg/mL | 4 µg/mL (≈ 10.5 µM) | 16 µg/mL (≈ 42 µM) | 2 | – |
| Cc1c(CN2CCN(C)CC2)cc(-c2ccccc2F)n1-c1ccc(F)cc1 | > 16 µg/mL | 4 µg/mL | > 16 µg/mL | > 16 µg/mL | > 16 µg/mL | – | – |
| Cc1c(CN2CCSCC2)cc(-c2ccc(F)cc2)n1-c1ccc(F)cc1F | > 16 µg/mL | 16 µg/mL | 16 µg/mL (≈ 39.8 µM) | 2 µg/mL (≈ 4.97 µM) | 16 µg/mL (≈ 39.8 µM) | 8 | – |
| Cc1c(CN2CCN(C)CC2)cc(-c2ccc(F)cc2)n1-c1ccc(F)cc1F | > 16 µg/mL | 16 µg/mL | 16 µg/mL (≈ 40.1 µM) | 16 µg/mL (≈ 40.1 µM) | 16 µg/mL (≈ 40.1 µM) | 1 | – |
| Cc1ccccc1-n1c(-c2ccc(F)cc2)cc(CN2CCSCC2)c1C | > 16 µg/mL | 16 µg/mL | > 16 µg/mL | 8 µg/mL (≈ 21 µM) | 16 µg/mL (≈ 42 µM) | 2 | – |
| Cc1c(CN2CCSCC2)cc(-c2ccccc2F)n1-c1ccc(F)cc1 | > 16 µg/mL | 16 µg/mL | > 16 µg/mL | 0.5 µg/mL (≈ 1.3 µM) | 16 µg/mL (≈ 41.6 µM) | 32 | – |
| Cc1ccc(-n2c(-c3ccc(F)cc3)cc(CN3CCSCC3)c2C)cc1 | 16 µg/mL (≈ 42 µM) | 32 µg/mL | 8 µg/mL (≈ 21 µM) | 1 µg/mL (≈ 2.63 µM) | 8 µg/mL (≈ 21 µM) | 32 | – |
| Cc1ccc(-n2c(-c3ccc(F)cc3)cc(CN3CCN(C)CC3)c2C)cc1 | > 16 µg/mL | 8 µg/mL | 8 µg/mL (≈ 21.2 µM) | 16 µg/mL (≈ 42.4 µM) | 16 µg/mL (≈ 42.4 µM) | 0.5 | – |

| Structure (SMILES) | MIC [1] | Maximal non-toxic dose 50 (Vero [2]) | MIC (Mycobacterium marinum) | MIC [3] | MIC (Mycobacterium avium) | PI (Vero [4]) | MCC [5] |
| --- | --- | --- | --- | --- | --- | --- | --- |
| Cc1c(CN2CCN(C)CC2)cc(-c2ccc(Cl)cc2)n1-c1ccc(Cl)cc1 | 25 µg/mL (≈ 60.3 µM) | 4 µg/mL | 100 µg/mL (≈ 241 µM) | 0.7 µg/mL (≈ 1.69 µM) | 0.4 µg/mL (≈ 0.965 µM) | 5.6 | – |
| Cc1c(CN2CCSCC2)cc(-c2ccc(F)cc2)n1-c1ccccc1Cl | > 16 µg/mL | 8 µg/mL | > 16 µg/mL | 2 µg/mL (≈ 4.99 µM) | > 16 µg/mL | 4 | – |
| Cc1cccc(-c2cc(CN3CCN(C)CC3)c(C)n2-c2ccc(F)cc2)c1 | > 16 µg/mL | 8 µg/mL | > 16 µg/mL | 16 µg/mL (≈ 42.4 µM) | 16 µg/mL (≈ 42.4 µM) | 0.5 | – |
| Cc1ccccc1-c1cc(CN2CCN(C)CC2)c(C)n1-c1ccc(F)cc1 | > 16 µg/mL | 2 µg/mL | > 16 µg/mL | > 16 µg/mL | > 16 µg/mL | – | – |
| Cc1c(CN2CCSCC2)cc(-c2ccc(F)cc2)n1-c1ccc(Cl)cc1Cl | 16 µg/mL (≈ 36.7 µM) | 4 µg/mL | 8 µg/mL (≈ 18.4 µM) | 1 µg/mL (≈ 2.3 µM) | 2 µg/mL (≈ 4.59 µM) | 4 | – |
| Cc1ccccc1-n1c(-c2ccc(F)cc2)cc(CN2CCN(C)CC2)c1C | > 16 µg/mL | 2 µg/mL | > 16 µg/mL | > 16 µg/mL | > 16 µg/mL | – | – |
| Cc1ccc(-c2cc(CN3CCSCC3)c(C)n2-c2ccc(F)cc2)cc1 | 16 µg/mL (≈ 42 µM) | 64 µg/mL | 8 µg/mL (≈ 21 µM) | 0.4 µg/mL (≈ 1.05 µM) | 8 µg/mL (≈ 21 µM) | 160 | 3 µg/mL |
| Cc1c(CN2CCSCC2)cc(-c2ccccc2Cl)n1-c1ccc(F)cc1 | > 16 µg/mL | 4 µg/mL | > 16 µg/mL | 4 µg/mL (≈ 9.98 µM) | 16 µg/mL (≈ 39.9 µM) | 1 | – |
| Cc1c(CN2CCSCC2)cc(-c2ccc(F)cc2)n1-c1ccccc1F | 8 µg/mL (≈ 20.8 µM) | 8 µg/mL | > 16 µg/mL | 0.5 µg/mL (≈ 1.3 µM) | 8 µg/mL (≈ 20.8 µM) | 16 | 3 µg/mL |
| Cc1c(CN2CCN(C)CC2)cc(-c2ccc(F)cc2)n1-c1ccccc1F | 0.3 µg/mL (≈ 0.786 µM) | 8 µg/mL | > 16 µg/mL | 8 µg/mL (≈ 21 µM) | 16 µg/mL (≈ 41.9 µM) | 1 | – |
| Cc1ccc(-c2cc(CN3CCN(C)CC3)c(C)n2-c2ccc(F)cc2)cc1 | 8 µg/mL (≈ 21.2 µM) | 8 µg/mL | > 16 µg/mL | 4 µg/mL (≈ 10.6 µM) | 4 µg/mL (≈ 10.6 µM) | 2 | – |
| Cc1c(CN2CCSCC2)cc(-c2ccc(Cl)cc2Cl)n1-c1ccc(F)cc1 | > 16 µg/mL | 64 µg/mL | > 16 µg/mL | 2 µg/mL (≈ 4.59 µM) | 4 µg/mL (≈ 9.19 µM) | 32 | – |
| Cc1c(CN2CCN(C)CC2)cc(-c2ccccc2Cl)n1-c1ccc(F)cc1 | > 16 µg/mL | 2 µg/mL | > 16 µg/mL | 8 µg/mL (≈ 20.1 µM) | 16 µg/mL (≈ 40.2 µM) | 0.25 | – |
| CN[C@@H]1[C@H](O[C@H]2[C@H](O[C@H]3[C@H](O)[C@@H](O)[C@H](N=C(N)N)[C@@H](O)[C@@H]3N=C(N)N)O[C@@H](C)[C@]2(O)C=O)O[C@@H](CO)[C@H](O)[C@H]1O (stereo in doubt) [STREPTOMYCIN] | 8 µg/mL (≈ 13.8 µM) | >64 µg/mL | 32 µg/mL (≈ 55 µM) | 0.5 µg/mL (≈ 0.86 µM) | 8 µg/mL (≈ 13.8 µM) | >128 | – |
| NNC(=O)c1ccncc1 [ISONIAZID] | 64 µg/mL (≈ 467 µM) | 32 µg/mL | 16 µg/mL (≈ 117 µM) | 0.25 µg/mL (≈ 1.82 µM) | 32 µg/mL (≈ 233 µM) | 128 | – |
| CO[C@H]1/C=C/O[C@@]2(C)Oc3c(C)c(O)c4c(O)c(c(/C=N/N5CCN(C)CC5)c(O)c4c3C2=O)NC(=O)/C(C)=C\C=C\[C@H](C)[C@H](O)[C@@H](C)[C@@H](O)[C@@H](C)[C@H](OC(C)=O)[C@@H]1C [RIFAMPIN] | 32 µg/mL (≈ 38.9 µM) | 64 µg/mL | 0.6 µg/mL (≈ 0.729 µM) | 0.3 µg/mL (≈ 0.365 µM) | 0.3 µg/mL (≈ 0.365 µM) | 213 | 3 µg/mL |
